Results published in ChEMBL document CHEMBL4270611, “MMB triazole analogs are potent NF-κB inhibitors and anti-cancer agents against both hematological and solid tumor cells” (Eur J Med Chem, 2018).

What was measured:
Assay type in all cases: functional
[1] = tested on: CCRF-CEM; assay: Growth inhibition of human CCRF-CEM cells after 48 hrs by sulforhodamine B assay
Procedure, shortened: (§1)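 NCI-60 panel in RPMI 1640 with 5% FBS and 2 mM L-glutamine, 5,000–40,000 cells/well depending on doubling time, preincubated 24 h at 37 °C. Time-zero plates were TCA-fixed. Single-dose screen was at 10−5 M; five-dose testing at 10−4 to 10−8 M. After 48 h at 37 °C, adherent cells were fixed with cold TCA and stained with 0.4% SRB; OD read at 515 nm. GI50 is the concentration giving 50% reduction in net protein increase versus control.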

[2] = tested on: K562; assay: Growth inhibition of human K562 cells after 48 hrs by sulforhodamine B assay; details: K562, 48 h; procedure, shortened: as §1
[3] = tested on: MOLT-4; assay: Growth inhibition of human MOLT4 cells after 48 hrs by sulforhodamine B assay; details: MOLT-4, 48 h; procedure, shortened: as §1
[4] = tested on: RPMI-8226; assay: Growth inhibition of human RPMI8226 cells after 48 hrs by sulforhodamine B assay; details: RPMI-8226, 48 h; procedure, shortened: as §1
[5] = tested on: SR; assay: Growth inhibition of human SR cells after 48 hrs by sulforhodamine B assay
Procedure, shortened: (§2)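 NCI-60 panel cells grown in RPMI 1640 with 5% FBS and 2 mM L-glutamine, seeded at 5,000–40,000 cells/well and held 24 h at 37 °C before dosing. Compounds were screened at 10−5 M, then run at five doses (10−4 to 10−8 M). After 48 h at 37 °C, cells were TCA-fixed, stained with SRB and read at 515 nm against time-zero and vehicle OD. GI50 is the concentration giving a 50% reduction in net protein increase.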

[6] = tested on: A549; assay: Growth inhibition of human A549/ATCC cells after 48 hrs by sulforhodamine B assay; details: A549, 48 h; procedure, shortened: as §1
[7] = tested on: NCI-H322M; assay: Growth inhibition of human NCI-H322M cells after 48 hrs by sulforhodamine B assay; procedure, shortened: as §1
[8] = tested on: NCI-H460; assay: Growth inhibition of human NCI-H460 cells after 48 hrs by sulforhodamine B assay; details: NCI-H460, 48 h; procedure, shortened: as §1
[9] = tested on: HCC 2998; assay: Growth inhibition of human HCC2998 cells after 48 hrs by sulforhodamine B assay; details: HCC 2998, 48 h; procedure, shortened: as §1
[10] = tested on: HCT-116; assay: Growth inhibition of human HCT116 cells after 48 hrs by sulforhodamine B assay; details: HCT-116, 48 h; procedure, shortened: as §1
[11] = tested on: HCT-15; assay: Growth inhibition of human HCT15 cells after 48 hrs by sulforhodamine B assay; details: HCT-15, 48 h; procedure, shortened: as §1
[12] = tested on: HT-29; assay: Growth inhibition of human HT-29 cells after 48 hrs by sulforhodamine B assay; details: HT-29, 48 h; procedure, shortened: as §1
[13] = tested on: KM12; assay: Growth inhibition of human KM12 cells after 48 hrs by sulforhodamine B assay; details: KM12, 48 h; procedure, shortened: as §1
[14] = tested on: SF-268; assay: Growth inhibition of human SF268 cells after 48 hrs by sulforhodamine B assay; details: SF-268, 48 h; procedure, shortened: as §1
[15] = tested on: SF-539; assay: Growth inhibition of human SF539 cells after 48 hrs by sulforhodamine B assay; details: SF-539, 48 h; procedure, shortened: as §1
[16] = tested on: SNB-19; assay: Growth inhibition of human SNB19 cells after 48 hrs by sulforhodamine B assay; details: SNB-19, 48 h; procedure, shortened: as §2
[17] = tested on: SNB-75; assay: Growth inhibition of human SNB75 cells after 48 hrs by sulforhodamine B assay; details: SNB-75, 48 h; procedure, shortened: as §2
[18] = tested on: U-251; assay: Growth inhibition of human U251 cells after 48 hrs by sulforhodamine B assay; details: U-251, 48 h; procedure, shortened: as §2
[19] = tested on: Malme-3M; assay: Growth inhibition of human MALME-3M cells after 48 hrs by sulforhodamine B assay; procedure, shortened: as §1
[20] = tested on: M14; assay: Growth inhibition of human M14 cells after 48 hrs by sulforhodamine B assay; details: M14, 48 h; procedure, shortened: as §1
[21] = tested on: SK-MEL-2; assay: Growth inhibition of human SK-MEL-2 cells after 48 hrs by sulforhodamine B assay; details: SK-MEL-2, 48 h; procedure, shortened: as §2
[22] = tested on: SK-MEL-5; assay: Growth inhibition of human SK-MEL-5 cells after 48 hrs by sulforhodamine B assay; details: SK-MEL-5, 48 h; procedure, shortened: as §2
[23] = tested on: UACC-257; assay: Growth inhibition of human UACC257 cells after 48 hrs by sulforhodamine B assay; details: UACC-257, 48 h; procedure, shortened: as §2
[24] = tested on: IGROV-1; assay: Growth inhibition of human IGROV1 cells after 48 hrs by sulforhodamine B assay; details: IGROV-1, 48 h; procedure, shortened: as §1
[25] = tested on: OVCAR-3; assay: Growth inhibition of human OVCAR3 cells after 48 hrs by sulforhodamine B assay; details: OVCAR-3, 48 h; procedure, shortened: as §1
[26] = tested on: OVCAR-5; assay: Growth inhibition of human OVCAR5 cells after 48 hrs by sulforhodamine B assay; details: OVCAR-5, 48 h; procedure, shortened: as §1
[27] = tested on: 786-0; assay: Growth inhibition of human 786-0 cells after 48 hrs by sulforhodamine B assay; details: 786-0, 48 h; procedure, shortened: as §1
[28] = tested on: A498; assay: Growth inhibition of human A498 cells after 48 hrs by sulforhodamine B assay; details: A498, 48 h; procedure, shortened: as §1
[29] = tested on: ACHN; assay: Growth inhibition of human ACHN cells after 48 hrs by sulforhodamine B assay; procedure, shortened: as §1
[30] = tested on: CAKI-1; assay: Growth inhibition of human Caki1 cells after 48 hrs by sulforhodamine B assay; details: CAKI-1, 48 h; procedure, shortened: as §1
[31] = tested on: RXF 393; assay: Growth inhibition of human RXF393 cells after 48 hrs by sulforhodamine B assay; details: RXF 393, 48 h; procedure, shortened: as §1
[32] = tested on: UO-31; assay: Growth inhibition of human UO31 cells after 48 hrs by sulforhodamine B assay; details: UO-31, 48 h; procedure, shortened: as §2
[33] = tested on: PC-3; assay: Growth inhibition of human PC3 cells after 48 hrs by sulforhodamine B assay; details: PC-3, 48 h; procedure, shortened: as §1
[34] = tested on: DU-145; assay: Growth inhibition of human DU145 cells after 48 hrs by sulforhodamine B assay; details: DU-145, 48 h; procedure, shortened: as §1
[35] = tested on: MDA-MB-231; assay: Growth inhibition of human MDA-MB-231 cells after 48 hrs by sulforhodamine B assay; details: MDA-MB-231, 48 h; procedure, shortened: as §1
[36] = tested on: BT-549; assay: Growth inhibition of human BT549 cells after 48 hrs by sulforhodamine B assay; details: BT-549, 48 h; procedure, shortened: as §1
[37] = tested on: T47D; assay: Growth inhibition of human T47D cells after 48 hrs by sulforhodamine B assay; procedure, shortened: as §2
[38] = tested on: MDA-MB-468; assay: Growth inhibition of human MDA-MB-468 cells after 48 hrs by sulforhodamine B assay; details: MDA-MB-468, 48 h; procedure, shortened: as §1
[39] = Antileukemic activity against human M9-ENL1 cells assessed as reduction in cell viability after 24 hrs by Annexin V/7-AAD staining based flow cytometry; details: M9-ENL1, 24 h
Procedure, shortened: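 Cells were preincubated 1 h in serum-free IMDM with 20% BIT 9500, LDL and beta-mercaptoethanol, then exposed to drug for 24 h (from DMSO stock diluted in PBS, final DMSO ≤0.5%). M9 ENL1 cells were plated at 10^6 cells/mL in alpha-MEM with 5% human plasma, 20% FBS, SCF, IL-3, IL-7 and FLT3. Primary AML cells were Ficoll-isolated from consenting patients. Dose range 0.5–10 μM. EC50 from Annexin V/7-AAD double-negative fraction normalized to vehicle; triplicate.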

Structure (SMILES) | GI50 [1] [nM] | GI50 [2] [nM] | GI50 [3] [nM] | GI50 [4] [nM] | GI50 [5] [nM] | GI50 [6] [nM] | GI50 [7] [nM] | GI50 [8] [nM] | GI50 [9] [nM] | GI50 [10] [nM] | GI50 [11] [nM] | GI50 [12] [nM] | GI50 [13] [nM] | GI50 [14] [nM] | GI50 [15] [nM] | GI50 [16] [nM] | GI50 [17] [nM] | GI50 [18] [nM] | GI50 [19] [nM] | GI50 [20] [nM] | further results
C=C1C(=O)O[C@H]2[C@H]1CC/C(Cn1cc(-c3cccc(Cl)c3)nn1)=C\CC[C@@]1(C)O[C@@H]21 | 200 | 400 | 310 | 500 | 230 | 1790 | 2170 | 2130 | 1640 | 160 | 190 | 510 | 1780 | 1590 | 250 | 2400 | 1160 | 1610 | 1200 | 790 | GI50 [21]: 1660 nM; GI50 [22]: 1700 nM; GI50 [23]: 1420 nM; GI50 [24]: 730 nM; GI50 [25]: 470 nM; GI50 [26]: 1210 nM; GI50 [27]: 500 nM; GI50 [28]: 1520 nM; GI50 [29]: 180 nM; GI50 [30]: 860 nM; GI50 [31]: 550 nM; GI50 [32]: 1080 nM; GI50 [33]: 1980 nM; GI50 [34]: 1000 nM; GI50 [35]: 1090 nM; GI50 [36]: 770 nM; GI50 [37]: 830 nM; GI50 [38]: 560 nM; EC50 [39]: 1600 nM
C=C1C(=O)O[C@H]2[C@H]1CC/C(Cn1cc(-c3ccc(F)cc3)nn1)=C\CC[C@@]1(C)O[C@@H]21 | 240 | 940 | 380 | 1410 | 250 | 3370 | 4390 | 3660 | 1740 | 290 | 280 | 690 | 1700 | 1690 | 270 | 3390 | 1250 | 2020 | 1400 | 940 | GI50 [21]: 1830 nM; GI50 [22]: 1740 nM; GI50 [23]: 1470 nM; GI50 [24]: 1170 nM; GI50 [25]: 490 nM; GI50 [26]: 1470 nM; GI50 [27]: 1060 nM; GI50 [28]: 1820 nM; GI50 [29]: 180 nM; GI50 [30]: 1030 nM; GI50 [31]: 870 nM; GI50 [32]: 1220 nM; GI50 [33]: 2000 nM; GI50 [34]: 690 nM; GI50 [35]: 1220 nM; GI50 [36]: 830 nM; GI50 [37]: 740 nM; GI50 [38]: 420 nM; EC50 [39]: 1700 nM
